Test results taken from ChEMBL document CHEMBL3352295, “Neuroprotective Xanthones from the Root Bark of Cudrania tricuspidata” (J Nat Prod, 2014).

Test system: not listed separately
Assay: Neuroprotective activity against 6-hydroxydopamine-induced human SH-SY5Y cell death after 24 hrs by MTT assay
Type: functional, cell-based
Method in brief: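 SH-SY5Y cells seeded at 2 × 10^4 cells/well, grown 24 h, then exposed to 100 μM 6-OHDA together with test compounds (at least four concentrations) for 24 h. Viability by MTT (0.5 mg/mL in PBS, 37 °C, 4 h), formazan dissolved in DMSO, absorbance 540 nm. EC50 = half-maximal protection, from semilog concentration–effect plot; triplicate, mean ± SD; curcumin positive control.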

With C=CC(C)(C)c1c(O)cc(O)c2c(=O)c3c(CC(=O)C(=C)C)c(OC)c(O)cc3oc12 as the molecule, how does the EC50 read?
The EC50 was 7.2 µM.

With C=CC(C)(C)c1c(O)cc(O)c2c(=O)c3c(CC(O)C(=C)C)c(O)c(O)cc3oc12 (stereo not given) as the molecule, how does the EC50 read?
The EC50 was 16.6 µM.

Which EC50 does the source give for CC(C)=CCc1c(O)c(O)cc2c(=O)c3c4c(c(O)cc3oc12)C(C)(C)C(C)O4 (stereo not given) here?
The EC50 was 2.4 µM.

With CC1Oc2cc3oc4c5c(c(O)cc4c(=O)c3c(O)c2C1(C)C)OC(C)(C)C(O)C5 (stereo not given) as the molecule, how does the EC50 read?
The EC50 was 2.2 µM.

Which EC50 does the source give for C=CC(C)(C)c1c(O)cc(O)c2c(=O)c3c(cc(O)c4oc(C(=C)C)cc43)oc12 here?
Its EC50 is 0.8 µM.

Which EC50 does the source give for C=CC(C)(C)c1c(OC)cc(O)c2c(=O)c3c(CC(O)C(=C)C)c(O)c(O)cc3oc12 (stereo not given) here?
Its EC50 is 2.3 µM.

For CC1(C)C=Cc2c(cc(O)c3c(=O)c4c5c(ccc4oc23)OC(C)(C)C=C5)O1, which EC50 is on record?
Its EC50 is 4.5 µM.

Which EC50 does the source give for CC1(C)C=Cc2c(cc(O)c3c(=O)c4cccc(O)c4oc23)O1 here?
The EC50 was 5.1 µM.

For C=CC(C)(C)c1c(O)cc(O)c2c(=O)c3ccc(O)c(OC)c3oc12, which EC50 is on record?
Its EC50 is 0.7 µM.

Which EC50 does the source give for CC(C)=CCc1c2c(c(O)c3c(=O)c4ccc(O)c(O)c4oc13)C(C)(C)C(C)O2 (stereo not given) here?
Its EC50 is 3 µM.

With C=CC(C)(C)c1c(O)cc2oc3c(CC=C(C)C)c(O)c(O)cc3c(=O)c2c1O [CUDRAXANTHONE L] as the molecule, how does the EC50 read?
The EC50 was 8.2 µM.

With COc1cc(/C=C/C(=O)CC(=O)/C=C/c2ccc(O)c(OC)c2)ccc1O [CURCUMIN] as the molecule, how does the EC50 read?
Its EC50 is 6 µM.

For CC1(C)C=Cc2c(cc(O)c3c(=O)c4cc(O)ccc4oc23)O1 [NIGROLINEAXANTHONE F], which EC50 is on record?
The EC50 was 15.5 µM.

Test system: SH-SY5Y
Assay: Ratio of curcumin EC50 to compound EC50 for neuroprotective activity against 6-hydroxydopamine-induced human SH-SY5Y cell death after 24 hrs by MTT assay
Type: functional
Method in brief: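 SH-SY5Y cells seeded at 2 × 10^4 cells/well and grown 24 h. Cells then received 100 μM 6-OHDA together with test samples at ≥4 concentrations for a further 24 h. Viability was read by MTT (0.5 mg/mL in PBS, 37 °C, 4 h), with formazan dissolved in DMSO and read at 540 nm. EC50 (half-maximal protection) was taken from semilog plots, triplicate, mean ± SD. Curcumin was the reference.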

With C=CC(C)(C)c1c(O)cc(O)c2c(=O)c3c(cc(O)c4oc(C(=C)C)cc43)oc12 as the molecule, how does the “Ratio EC50” value read?
Its value is 7.

For C=CC(C)(C)c1c(O)cc(O)c2c(=O)c3ccc(O)c(OC)c3oc12, which “Ratio EC50” value is on record?
Its value is 7.
